In ChEMBL document CHEMBL1124035, “1-Amino-substituted 4-methyl-5H-pyrido[4,3-b]indoles (gamma-carbolines) as tricyclic analogues of ellipticines: a new class of antineoplastic agents” (1988):

Legend:
Calf thymus DNA = test: Apparent DNA affinity constant; format: nucleic-acid assay; details: Bos taurus
Outline: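 Apparent DNA affinity constant was measured by competition with ethidium bromide. Buffer was 20 mM Na2HPO4/NaH2PO4, 0.1 M NaCl, 1 mM EDTA, pH 7.4, with calf thymus DNA at 10 μg/mL. Values are given in 10^6 M⁻¹.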

L1210 = test: Ability to reduce the cell count to 50% in L1210 culture cells; format: functional; details: Mus musculus, read-out: ID50 (the source's name)
Outline: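 L1210 cells in exponential growth in RPMI 1640 with 2 mM glutamine, penicillin/streptomycin and 10% FCS, 37 °C, 5% CO2. Drugs dissolved in distilled water were added to cells at 0.8 × 10^5 cells/mL for 48 h, then cells were counted. ID50 is the concentration halving cell proliferation versus controls, from regression of dose-response data; mean of two independent experiments.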

Mus musculus [1] = test: Antitumor activity against P388 leukemia in mice at a dose of 0.5 mg/kg administered intraperitoneally for 5 days; format: functional; details: route intraperitoneal
Outline: (§1)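 CDF1 hybrid male or female mice, 10 per group, were inoculated ip with 10^6 viable P388 cells on day 0. Drugs in distilled water were given ip (0.1 mL/10 g body weight) daily D1-5. Vehicle, 5-fluorouracil and BD 84 were given the same way. T/C = median survival day of treated / controls × 100; T/C > 128% was significant; cures counted at D60.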

Mus musculus [2] = test: Antitumor activity against P388 leukemia in mice at a dose of 1 mg/kg administered intraperitoneally for 5 days; format: functional; details: route intraperitoneal; outline: as §1
Mus musculus [3] = test: Antitumor activity against P388 leukemia in mice at a dose of 16 mg/kg administered intraperitoneally for 5 days; format: functional; details: route intraperitoneal; outline: as §1
Mus musculus [4] = test: Antitumor activity against P388 leukemia in mice at a dose of 2 mg/kg administered intraperitoneally for 5 days; format: functional; details: route intraperitoneal; outline: as §1
Mus musculus [5] = test: Antitumor activity against P388 leukemia in mice at a dose of 24 mg/kg administered intraperitoneally for 5 days; format: functional; details: route intraperitoneal
Outline: (§2)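 CDF1 hybrid male or female mice, 10 per group, were inoculated ip on day 0 with 10^6 viable P388 leukemia cells. Drug in distilled water was given ip (0.1 mL/10 g body weight) daily on days 1-5, with vehicle, 5-fluorouracil and BD 84 controls given the same way. T/C = median survival of treated/controls × 100; T/C > 128% counted as significant.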

Mus musculus [6] = test: Antitumor activity against P388 leukemia in mice at a dose of 4 mg/kg administered intraperitoneally; format: functional; details: route intraperitoneal
Mus musculus [7] = test: Antitumor activity against P388 leukemia in mice at a dose of 8 mg/kg administered intraperitoneally for 5 days; format: functional; details: route intraperitoneal; outline: as §2
Mus musculus [8] = test: Antitumor activity against P388 leukemia in mice at a dose of 10 mg/kg administered intraperitoneally for 5 days; format: functional; details: route intraperitoneal; outline: as §1
Mus musculus [9] = test: Antitumor activity against P388 leukemia in mice at a dose of 2.5 mg/kg administered intraperitoneally for 5 days; format: functional; details: route intraperitoneal; outline: as §1
Mus musculus [10] = test: Antitumor activity against P388 leukemia in mice at a dose of 20 mg/kg administered intraperitoneally for 5 days; Nontoxic at this dose; format: functional; details: route intraperitoneal; outline: as §2
Mus musculus [11] = test: Antitumor activity against P388 leukemia in mice at a dose of 5 mg/kg administered intraperitoneally for 5 days; format: functional; details: route intraperitoneal; outline: as §2

Structure (SMILES) | K aff (Calf thymus DNA) | IC50 (L1210) | T/C (Mus musculus [1]) | T/C (Mus musculus [2]) | T/C (Mus musculus [3]) | T/C (Mus musculus [4]) | T/C (Mus musculus [5]) | T/C (Mus musculus [6]) | T/C (Mus musculus [7]) | T/C (Mus musculus [8]) | T/C (Mus musculus [9]) | T/C (Mus musculus [10]) | T/C (Mus musculus [11])
CCN(CC)CCCNc1nccc2c(C)c3[nH]c4ccc(OC)cc4c3c(C)c12 [RETELLIPTINE] | 700000 M⁻¹ | 100 nM | 171% | 178% | 283% | 188% | 113% | 245% | 273% |  |  |  | 
CN(C)CCCNc1nccc2c1c1cc(O)ccc1n2C | 120000 M⁻¹ | 190 nM |  |  |  |  |  |  |  | 169% | 137% | 173% | 145%
